The source of these data is ChEMBL document CHEMBL1153764, “A facile one-pot green synthesis and antibacterial activity of 2-amino-4H-pyrans and 2-amino-5-oxo-5,6,7,8-tetrahydro-4H-chromenes” (2009).

≈ marks a conversion by molar mass, not a printed value. Some results are limits rather than exact numbers.

What all share (format): functional
Test [1] has as its system Staphylococcus aureus. Kind of test: Antibacterial activity against Staphylococcus aureus MTCC 1144 at 128 ug/ml after 16 hrs by disc diffusion method. The conditions noted are these: MTCC 1144, 16 h, read-out: IZ. Put shortly: (§1)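 Disc diffusion zone-of-inhibition assay. The bacterial isolate was spread evenly over the surface of an agar plate. A filter disc loaded with a known amount of compound was placed on the surface, and the compound diffused into the surrounding agar. Plates were incubated 16 h until a bacterial lawn formed, and the zone of inhibition around the disc was then assessed.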
A general note: In agar diffusion tests the substance spreads into inoculated agar from a disc or well.

In test [2] the test system is Pseudomonas putida. Kind of test: Antibacterial activity against Pseudomonas putida MTCC 1072 at 128 ug/ml after 16 hrs by disc diffusion method. The conditions noted are these: MTCC 1072, 16 h, read-out: IZ. The gist of the method: as §1
In test [3] the test system is Escherichia coli. The test can be described thus: Antibacterial activity against Escherichia coli MTCC 41 at 64 ug/ml after 16 hrs by disc diffusion method. The note with it: MTCC 41, 16 h, read-out: IZ. Put shortly:
as §1

In test [4] the test system is Escherichia coli. The test can be described thus: Antibacterial activity against Escherichia coli MTCC 41 at 128 ug/ml after 16 hrs by disc diffusion method. The note with it: MTCC 41, 16 h, read-out: IZ. Put shortly:
as §1

Test [5] concerns Staphylococcus aureus. The test can be described thus: Antibacterial activity against Staphylococcus aureus MTCC 1144 after 12 to 16 hrs. The gist of the method: (§2)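 Tube broth dilution MIC. Tubes were inoculated with the bacterial strain and incubated 12–16 h. Growth was scored visually: a turbid tube means growth, a clear tube means no growth. MIC is the lowest concentration with no growth.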

Test [6] relates to Pseudomonas putida. Kind of test: Antibacterial activity against Pseudomonas putida MTCC 1072 at 64 ug/ml after 16 hrs by disc diffusion method. The note with it: MTCC 1072, 16 h, read-out: IZ. The gist of the method: as §1
Test [7] concerns Escherichia coli. The test can be described thus: Antibacterial activity against Escherichia coli MTCC 41 after 12 to 16 hrs. The gist of the method: as §2
In test [8] the test system is Staphylococcus aureus. The test can be described thus: Antibacterial activity against Staphylococcus aureus MTCC 1144 at 64 ug/ml after 16 hrs by disc diffusion method. The conditions noted are these: MTCC 1144, 16 h, read-out: IZ. The gist of the method: as §1
The test system of test [9] is Pseudomonas putida. The test can be described thus: Antibacterial activity against Pseudomonas putida MTCC 1072 after 12 to 16 hrs. The gist of the method:
as §2

A word on the MIC: it is the smallest concentration in the dilution series that meets the test's criterion for growth inhibition. A lower MIC goes with inhibition by little substance. For the compound `CCOC(=O)C1=C(C)OC(N)=C(C#N)C1c1ccc([N+](=O)[O-])cc1` (stereo not drawn), the zone of inhibition at 128 µg/mL with Staphylococcus aureus [1], in the test on Pseudomonas putida [2] and in the test with Escherichia coli [4] was less than 1 mm each time. Besides, the zone of inhibition at 64 µg/mL in the test on Escherichia coli [3], in the test with Pseudomonas putida [6] and in the test with Staphylococcus aureus [8] was less than 1 mm each time. In addition, the minimal inhibitory concentration (MIC) against Staphylococcus aureus [5], against Escherichia coli [7] and against Pseudomonas putida [9] was greater than 128 µg/mL each time.
Turning to `CC1(C)CC(=O)C2=C(C1)OC(N)=C(C#N)C2c1ccc(Cl)cc1` (stereo not drawn), the zone of inhibition at 128 µg/mL in the test with Staphylococcus aureus [1], in the test with Pseudomonas putida [2] and in the test with Escherichia coli [4] was greater than 3 mm each time. Besides, the zone of inhibition at 64 µg/mL with Escherichia coli [3], in the test on Pseudomonas putida [6] and in the test on Staphylococcus aureus [8] was greater than 2 mm throughout. Further, the minimum inhibitory concentration (MIC) with Staphylococcus aureus [5], against Escherichia coli [7] and in the test on Pseudomonas putida [9] was 128 µg/mL (≈ 389 µM) each time.
As for `Cc1ccc(C2C(C#N)=C(N)OC3=C2C(=O)CC(C)(C)C3)cc1` (stereo not drawn), the zone of inhibition at 128 µg/mL was greater than 2 mm in the test with Staphylococcus aureus [1], greater than 3 mm in the test with Pseudomonas putida [2] and greater than 2 mm in the test on Escherichia coli [4]. Also, the zone of inhibition at 64 µg/mL with Escherichia coli [3], with Pseudomonas putida [6] and in the test on Staphylococcus aureus [8] was greater than 2 mm throughout. In addition, the MIC against Staphylococcus aureus [5] is greater than 128 µg/mL; in the test with Escherichia coli [7] it was greater than 128 µg/mL; in the test with Pseudomonas putida [9] it was 128 µg/mL (≈ 415 µM).
On to `CC1(C)CC(=O)C2=C(C1)OC(N)=C(C#N)C2c1cccc(O)c1` (stereo not drawn), for which the figures for the zone of inhibition at 128 µg/mL with Staphylococcus aureus [1], in the test with Pseudomonas putida [2] and with Escherichia coli [4] were greater than 2 mm, greater than 3 mm and greater than 3 mm, respectively. Moreover, the zone of inhibition at 64 µg/mL was greater than 2 mm in the test with Escherichia coli [3], greater than 3 mm with Pseudomonas putida [6] and greater than 2 mm in the test on Staphylococcus aureus [8]. Moreover, the MIC in the test with Staphylococcus aureus [5] was greater than 128 µg/mL; in the test on Escherichia coli [7] it was 128 µg/mL (≈ 412 µM); in the test with Pseudomonas putida [9], 64 µg/mL (≈ 206 µM).
In the case of `CC1(C)CC(=O)C2=C(C1)OC(N)=C(C#N)C2c1ccccc1` (stereo not drawn), the zone of inhibition at 128 µg/mL in the test on Staphylococcus aureus [1] was less than 1 mm; in the test with Pseudomonas putida [2], greater than 2 mm; with Escherichia coli [4], greater than 2 mm. The zone of inhibition at 64 µg/mL in the test with Escherichia coli [3] was less than 1 mm; with Pseudomonas putida [6], greater than 2 mm; with Staphylococcus aureus [8] it was less than 1 mm. Moreover, the MIC with Staphylococcus aureus [5], against Escherichia coli [7] and with Pseudomonas putida [9] was greater than 128 µg/mL in each case.
As for `COc1ccc(C2C(C#N)=C(N)OC3=C2C(=O)CC(C)(C)C3)cc1` (stereo not drawn), the zone of inhibition at 128 µg/mL is greater than 2 mm with Staphylococcus aureus [1], greater than 3 mm with Pseudomonas putida [2] and greater than 3 mm in the test with Escherichia coli [4]. The zone of inhibition at 64 µg/mL in the test with Escherichia coli [3] was greater than 3 mm; in the test with Pseudomonas putida [6], greater than 2 mm; in the test on Staphylococcus aureus [8], greater than 2 mm. Also, the MIC against Staphylococcus aureus [5] was greater than 128 µg/mL; in the test with Escherichia coli [7], 64 µg/mL (≈ 197 µM); in the test on Pseudomonas putida [9], 128 µg/mL (≈ 395 µM).
Consider `CC1(C)CC(=O)C2=C(C1)OC(N)=C(C#N)C2c1cccc([N+](=O)[O-])c1` (stereo not drawn), for which the zone of inhibition at 128 µg/mL in the test on Staphylococcus aureus [1], in the test with Pseudomonas putida [2] and in the test on Escherichia coli [4] was greater than 3 mm each time. The zone of inhibition at 64 µg/mL with Escherichia coli [3] is less than 1 mm; in the test on Pseudomonas putida [6], less than 1 mm; with Staphylococcus aureus [8] it was greater than 2 mm. In addition, the MIC against Staphylococcus aureus [5], against Escherichia coli [7] and in the test with Pseudomonas putida [9] was 128 µg/mL (≈ 377 µM) in each case.
Regarding `CC1(C)CC(=O)C2=C(C1)OC(N)=C(C#N)C2c1ccc([N+](=O)[O-])cc1` (stereo not drawn), the zone of inhibition at 128 µg/mL in the test with Staphylococcus aureus [1], in the test with Pseudomonas putida [2] and in the test on Escherichia coli [4] was greater than 3 mm each time. Also, the zone of inhibition at 64 µg/mL is greater than 3 mm in the test with Escherichia coli [3], less than 1 mm in the test on Pseudomonas putida [6] and greater than 3 mm with Staphylococcus aureus [8]. Further, the MIC against Staphylococcus aureus [5] turned out to be 64 µg/mL (≈ 189 µM); in the test on Escherichia coli [7], 64 µg/mL (≈ 189 µM); against Pseudomonas putida [9], 128 µg/mL (≈ 377 µM).
`CCOC(=O)C1=C(C)OC(N)=C(C#N)C1c1cccc([N+](=O)[O-])c1` (stereo not drawn): the zone of inhibition at 128 µg/mL in the test on Staphylococcus aureus [1], in the test with Pseudomonas putida [2] and in the test on Escherichia coli [4] was less than 1 mm in each case. For the same compound, the zone of inhibition at 64 µg/mL with Escherichia coli [3], with Pseudomonas putida [6] and in the test with Staphylococcus aureus [8] was less than 1 mm in each case. Besides, the MIC in the test with Staphylococcus aureus [5], against Escherichia coli [7] and against Pseudomonas putida [9] was greater than 128 µg/mL throughout.
For the compound `CCOC(=O)C1=C(C)OC(N)=C(C#N)C1c1ccccc1` (stereo not drawn), the zone of inhibition at 128 µg/mL with Staphylococcus aureus [1], in the test with Pseudomonas putida [2] and in the test on Escherichia coli [4] was greater than 3 mm throughout. Further, the zone of inhibition at 64 µg/mL was greater than 3 mm in the test with Escherichia coli [3], less than 1 mm with Pseudomonas putida [6] and less than 1 mm in the test on Staphylococcus aureus [8]. For the same compound, the figures for the minimum inhibitory concentration (MIC) with Staphylococcus aureus [5], in the test with Escherichia coli [7] and against Pseudomonas putida [9] were 128 µg/mL (≈ 450 µM), 64 µg/mL (≈ 225 µM) and 128 µg/mL (≈ 450 µM), respectively.
As to `CCOC(=O)C1=C(C)OC(N)=C(C#N)C1c1cccc(Cl)c1` (stereo not drawn), the zone of inhibition at 128 µg/mL in the test with Staphylococcus aureus [1], with Pseudomonas putida [2] and in the test with Escherichia coli [4] was greater than 3 mm in each case. The zone of inhibition at 64 µg/mL in the test on Escherichia coli [3], in the test with Pseudomonas putida [6] and in the test with Staphylococcus aureus [8] was less than 1 mm in each case. For the same compound, the minimal inhibitory concentration (MIC) in the test with Staphylococcus aureus [5], against Escherichia coli [7] and against Pseudomonas putida [9] was 128 µg/mL (≈ 402 µM) in each case.
As for `CCOC(=O)C1=C(C)OC(N)=C(C#N)C1c1ccc(Cl)cc1` (stereo not drawn), the zone of inhibition at 128 µg/mL in the test on Staphylococcus aureus [1], in the test on Pseudomonas putida [2] and in the test on Escherichia coli [4] was less than 1 mm throughout. The zone of inhibition at 64 µg/mL with Escherichia coli [3], in the test with Pseudomonas putida [6] and in the test with Staphylococcus aureus [8] was less than 1 mm throughout. Moreover, the MIC against Staphylococcus aureus [5], in the test on Escherichia coli [7] and against Pseudomonas putida [9] was greater than 128 µg/mL throughout.
On to `CCOC(=O)C1=C(C)OC(N)=C(C#N)C1c1ccc(C)cc1` (stereo not drawn), for which the zone of inhibition at 128 µg/mL in the test on Staphylococcus aureus [1], in the test on Pseudomonas putida [2] and in the test with Escherichia coli [4] was less than 1 mm each time. For the same compound, the zone of inhibition at 64 µg/mL with Escherichia coli [3], in the test with Pseudomonas putida [6] and in the test with Staphylococcus aureus [8] was less than 1 mm each time. Moreover, the minimal inhibitory concentration (MIC) in the test on Staphylococcus aureus [5], with Escherichia coli [7] and in the test with Pseudomonas putida [9] was greater than 128 µg/mL throughout.
Take `CCOC(=O)C1=C(C)OC(N)=C(C#N)C1c1cccc(O)c1` (stereo not drawn): the results for the zone of inhibition at 128 µg/mL in the test with Staphylococcus aureus [1], in the test on Pseudomonas putida [2] and with Escherichia coli [4] were less than 1 mm, greater than 3 mm and less than 1 mm, respectively. The zone of inhibition at 64 µg/mL with Escherichia coli [3], in the test with Pseudomonas putida [6] and in the test on Staphylococcus aureus [8] was less than 1 mm each time. Further, the minimal inhibitory concentration (MIC) is greater than 128 µg/mL in the test with Staphylococcus aureus [5], greater than 128 µg/mL with Escherichia coli [7] and 128 µg/mL (≈ 426 µM) with Pseudomonas putida [9].
As to `CCOC(=O)C1=C(C)OC(N)=C(C#N)C1c1ccc(OC)cc1` (stereo not drawn), the zone of inhibition at 128 µg/mL in the test on Staphylococcus aureus [1], in the test with Pseudomonas putida [2] and in the test with Escherichia coli [4] was greater than 3 mm in each case. The zone of inhibition at 64 µg/mL with Escherichia coli [3], in the test with Pseudomonas putida [6] and in the test on Staphylococcus aureus [8] was less than 1 mm each time. The minimum inhibitory concentration (MIC) in the test on Staphylococcus aureus [5], against Escherichia coli [7] and against Pseudomonas putida [9] was 128 µg/mL (≈ 407 µM) throughout.
Take `CC1(C)S[C@@H]2[C@H](NC(=O)[C@H](N)c3ccccc3)C(=O)N2[C@H]1C(=O)O` [AMPICILLIN]: the zone of inhibition at 128 µg/mL was greater than 5 mm in the test on Staphylococcus aureus [1], 0 mm in the test on Pseudomonas putida [2] and greater than 5 mm with Escherichia coli [4]. Further, the zone of inhibition at 64 µg/mL in the test with Escherichia coli [3] is greater than 5 mm; in the test with Pseudomonas putida [6], 0 mm; in the test with Staphylococcus aureus [8] it was greater than 5 mm. Further, the MIC was 16 µg/mL (≈ 45.8 µM) in the test with Escherichia coli [7] and greater than 256 µg/mL against Pseudomonas putida [9].
